Test results taken from ChEMBL document CHEMBL1124828, “Synthesis and antiviral and cytotoxic activity of iodohydrin and iodomethoxy derivatives of 5-vinyl-2'-deoxyuridines, 2'-fluoro-2'-deoxyuridine, and uridine” (J Med Chem, 1990).
In brackets after ≈: the same amount, converted by molar mass. Activity calls are given as the source filed them. No cut-off for these calls is given here.

How the values were obtained:
L1210 [1] = assay: Tested for cytotoxicity against murine L1210 cells in vitro; weak cytotoxicity; assay type: functional, cell-based; details: Mus musculus
Vero [2] = assay: Dose to inhibit plaque formation in vero cells infected with herpes simplex virus type-1 (HSV-1,strainJLJ) was determined relative to acyclovir; value ranges from 0.1-1.0 ug/mL; assay type: functional; details: Chlorocebus sabaeus, read-out: ID50 (the source's name)
L1210 [3] = assay: In vitro cytotoxicity was determined against L1210 leukemia cell from mouse.; assay type: functional; details: read-out: ED50 (the source's name)
Method in brief: (§1)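 Mouse L1210 cells were grown in suspension in Fischer's medium with 10% heat-inactivated horse serum at 37 °C, 5% CO2, seeded at 10⁵ cells/mL. Compound was added from ethanol, water or ethanol/water at final 50, 25, 10, 5.0, 2.5 and 1 μg/mL. Cells were counted by Coulter counter at 48 h, in triplicate. % survival = (T48−T0)/(C48−C0)×100; ED50 is the 50% survival reduction.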

Mus musculus = species on record: Mus musculus; assay: Percent survival of L1210 cells in suspension was determined after a dose of 10 ug/mL in mouse; assay type: functional
Method in brief: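 L1210 suspension cultures in Fischer's medium with 10% heat-inactivated horse serum, 37 °C, 5% CO2. Compound was added from ethanol, water or ethanol/water at final 50, 10 or 1 μg/mL. Cells were counted by Coulter counter after 48 h. % survival = (T48−T0)/(C48−C0)×100 versus untreated controls, given as mean ± SD (n = 3).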

Vero [4] = assay: Dose to inhibit plaque formation in vero cells infected with herpes simplex virus type-1 (HSV-1,strainJLJ) was determined; assay type: functional; details: Chlorocebus sabaeus, read-out: ID50 (the source's name)
Method in brief: (§2)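 HSV-1 plaque-reduction assay in Vero cell monolayers. After 1-h virus adsorption at 37 °C, cells were overlaid with 1% agarose in E-MEM with 2% FBS containing the compound at 0.1, 1.0 and 10 μg/mL. Neutral red staining followed 4 days at 37 °C in 5% CO2, then plaques were counted. ID50 is the concentration cutting plaque number by 50%. The experiment was run once.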

[5] = Inhibition constant was determined for the facilitated transport of [[…]]-thymidine by murine erythrocyte NBMPR-sensitive nucleoside transporter.; assay type: functional, Mus musculus
Method in brief: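 Murine erythrocytes; facilitated uptake of [3H]thymidine through the NBMPR-sensitive nucleoside transporter. Extracellular [3H]thymidine sampled at various times after exposure and counted by liquid scintillation. Ki taken as the inhibition constant for this transport. Values are generally the mean of two determinations (range), with some n = 1 and the 2'-deoxyuridine reference n = 3.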

P388 [6] = assay: In vivo cytotoxicity was determined against P388 mouse leukemia cells expressed as % treated/control; assay type: functional
Method in brief: (§3)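 B6D2F1 mice, six per group, were implanted ip with 10⁶ P388 leukemia cells in 0.2 mL saline on day 0. Compound in saline/ethanol (6:1) was given ip at 20 mg/kg on days 1–5. Mice were followed until death. Mean survival time was compared with saline-treated controls and expressed as % T/C.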

Vero [7] = assay: Dose to inhibit plaque formation in vero cells infected with herpes simplex virus type 1 (HSV-1,strainJLJ) was determined; assay type: functional; details: Chlorocebus sabaeus, read-out: ID50 (the source's name); method in brief: as §2
L1210 [8] = assay: In vitro cytotoxicity was determined against L1210 leukemia cells from mouse; assay type: functional; details: read-out: ED50 (the source's name); method in brief: as §1
P388 [9] = assay: In vivo cytotoxicity was determined against P388 mouse leukemia cells, (% treated / control) at 20 mg/kg (ip) administration; assay type: functional; method in brief: as §3
Human alphaherpesvirus 1 = assay: Tested for in vitro anti-HSV-1 activity; active; assay type: functional, organism-based

| SMILES | Survival (Mus musculus) [%] | IC50 (Vero [4]) [µg/mL] | Ki [5] [µM] | also measured |
| --- | --- | --- | --- | --- |
| O=c1[nH]c(=O)n([C@H]2C[C@H](O)[C@@H](CO)O2)cc1C(O)CBr (some centres not stated) |  |  |  | Cyotoxicity (L1210 [1]): weak cytotoxicity; IC50 (Vero [2]): 1 µg/mL (≈ 2.85 µM) |
| O=c1[nH]c(=O)n(C2CC(O)C(CO)O2)cc1C(O)C(I)I (configuration not stated) | 2 | > 10 | 220 | EC50 (L1210 [3]): 0.77 µg/mL (≈ 1.47 µM); T/C (P388 [6]): 112% |
| Nc1nc2c(ncn2COCCO)c(=O)[nH]1 [ACYCLOVIR] |  |  |  | IC50 (Vero [7]): 0.01 µg/mL (≈ 0.0444 µM) |
| COC(CI)c1cn(C2O[C@H](CO)[C@@H](O)[C@H]2O)c(=O)[nH]c1=O (some centres not stated) | 108 | > 100 |  |  |
| COC(CBr)c1cn([C@H]2C[C@H](O)[C@@H](CO)O2)c(=O)[nH]c1=O (some centres not stated) |  |  |  | Cyotoxicity (L1210 [1]): weak cytotoxicity; IC50 (Vero [2]): 1 µg/mL (≈ 2.74 µM) |
| O=c1ccn([C@H]2C[C@H](O)[C@@H](CO)O2)c(=O)[nH]1 [DEOXYURIDINE] |  |  | 125 |  |
| N[C@@H](Cc1ccc(N(CCCl)CCCl)cc1)C(=O)O [MELPHALAN] |  |  |  | EC50 (L1210 [8]): 0.15 µg/mL (≈ 0.491 µM) |
| COC(CI)c1cn([C@H]2C[C@H](O)[C@@H](CO)O2)c(=O)[nH]c1=O (some centres not stated) | 42 | 0.1 (≈ 0.243 µM) | 35 | EC50 (L1210 [3]): 6 µg/mL (≈ 14.6 µM); T/C (P388 [6]): 114% |
| O=c1nc2c(cn1[C@H]1C[C@H](O)[C@@H](CO)O1)C(O)CO2 (some centres not stated) | 103 | > 100 | 8000 |  |
| O=c1[nH]c(=O)n([C@H]2C[C@H](O)[C@@H](CO)O2)cc1/C=C/I |  | < 0.1 | 25 |  |
| COCC(O)c1cn([C@H]2C[C@H](O)[C@@H](CO)O2)c(=O)[nH]c1=O (some centres not stated) | 37 | > 10 | 610 | EC50 (L1210 [3]): 12 µg/mL (≈ 39.7 µM); T/C (P388 [6]): 103% |
| C=Cc1cn([C@@H]2O[C@H](CO)[C@@H](O)[C@H]2F)c(=O)[nH]c1=O | 87 | 0.1 (≈ 0.367 µM) |  |  |
| O=c1[nH]cc(F)c(=O)[nH]1 [FLUOROURACIL] |  |  |  | T/C (P388 [9]): >135% |
| O=c1[nH]c(=O)n([C@H]2C[C@H](O)[C@@H](CO)O2)cc1C(O)CCl (some centres not stated) |  |  |  | Cyotoxicity (L1210 [1]): weak cytotoxicity; IC50 (Vero [2]): 1 µg/mL (≈ 3.26 µM) |
| O=c1[nH]c(=O)n([C@@H]2O[C@H](CO)[C@@H](O)[C@H]2F)cc1C(O)CI (some centres not stated) | 93 | > 100 |  |  |
| O=c1[nH]c(=O)n([C@H]2C[C@H](O)[C@@H](CO)O2)cc1/C=C/Br |  |  |  | Activity (Human alphaherpesvirus 1): Active |
| COC(CI)c1cn([C@@H]2O[C@H](CO)[C@@H](O)[C@H]2F)c(=O)[nH]c1=O (some centres not stated) | 97 | > 100 |  |  |
| O=c1[nH]c(=O)n([C@H]2C[C@H](O)[C@@H](CO)O2)cc1CCCl |  |  |  | Activity (Human alphaherpesvirus 1): Active |
| O=c1[nH]c(=O)n([C@H]2C[C@H](O)[C@@H](CO)O2)cc1C(O)CI (some centres not stated) | 52 | > 10 | 155 | EC50 (L1210 [3]): 10.5 µg/mL (≈ 26.4 µM); T/C (P388 [6]): 98% |
| O=c1[nH]c(=O)n(C2O[C@H](CO)[C@@H](O)[C@H]2O)cc1C(O)CI (some centres not stated) | 87 | > 100 |  |  |
